Screening results (PubChem BioAssay)
Most compounds without a hit are left out; they make up all but 1.7% or so of the library.
ARNT-TACC3 inh – disruptors of ARNT/TACC3 protein interaction, primary screen, biochemical, AlphaScreen, single concentration; inhibition, % at 9.99 µM; AID 623870, 2012; actives 0.66% (n = 390,000); AlphaScreen His-ARNT PAS-B/GST-TACC3 binding, luminescence; TACC3 fragment carries E629A point mutation;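 active = mean inhibition of replicates at least 50% and at least half of replicates each reaching 50%; inconclusive = half or more replicates reach 50% but mean below 50%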;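 also: 0% = complete ARNT plus TACC3 wells and 100% = ARNT alone without TACC3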
Rce1 inhib – yeast Rce1p protease inhibitors, primary screen, biochemical, fluorescence, cell-free homogeneous | calls only | actives 0.27% (n = 290,000) | AID 2563, 2010 | yeast membranes, quenched prenylated peptide cleavage fluorescence | CAAX prenyl protease 2 (Saccharomyces cerevisiae (strain ATCC 204508 / S288c)), Q03530;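 active = fall in fluorescence gain of 50% or more versus controls, with final raw signal at or below 3038400; inconclusive = same 50% fall but final raw signal above 3038400; inactive = fall in fluorescence gain under 50%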;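 also: plate controls were neutral control wells for no effect and wells lacking membranes for full effect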
Target sequence (Q03530 whole entry, looked up): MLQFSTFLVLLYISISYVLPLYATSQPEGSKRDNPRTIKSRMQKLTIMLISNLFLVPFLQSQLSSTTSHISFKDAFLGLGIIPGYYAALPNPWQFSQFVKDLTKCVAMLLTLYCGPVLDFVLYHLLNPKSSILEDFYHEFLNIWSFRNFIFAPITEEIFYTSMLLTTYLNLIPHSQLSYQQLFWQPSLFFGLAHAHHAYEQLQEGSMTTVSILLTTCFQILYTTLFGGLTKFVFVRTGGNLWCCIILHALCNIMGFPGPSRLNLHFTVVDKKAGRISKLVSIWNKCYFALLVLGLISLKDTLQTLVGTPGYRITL
AI-2 QS modul – Vibrio harveyi AI-2 quorum sensing modulators, primary screen, JMH597 strain, luminescence/OD600 ratio. Vibrio harveyi JMH597 AI-2 luminescence/OD600 ratio, 9 h; active compounds read low; strain lacks LuxN and CqsS sensors; 0 = neutral-control median. activity change, % at 7.5 µM. actives 0.4% (n = 300,000). AID 2094, 2009; in the data active = activity change below about -75%, passing the limit was not always enough; inconclusive = no clear call, values can overlap the other calls;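 also: luminescence divided by OD600 gain over 9 h not by final OD600 alone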
CAL PDZ FP-1 – CAL PDZ peptide-binding inhibitors, primary screen, biochemical, fluorescence polarization, Cer-tagged CAL PDZ, HTS | purified CAL PDZ, TMR-peptide fluorescence polarization, 1 h | Golgi-associated PDZ and coiled-coil motif-containing protein (Homo sapiens), Q9HD26 | inhibition, % at 20 µM | actives 0.02% (n = 330,000) | AID 504414, 2011;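 active = highest replicate inhibition of at least 40%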;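 also: plate controls were DMSO neutral control wells for no effect and unlabeled competitor peptide control wells for full effect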
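Material: tagged CAL PDZ domain; buffer or medium: 25 mM sodium phosphate pH 7.4, 150 mM NaCl, TCEP, IgG, Thesit; compound dosing: single point, 20 µM; schedule: 1 h incubation at room temperature before polarization reading; measured by: FP readout, S and P plane fluorescence; read-out basis: percent inhibition from loss of millipolarization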
CAL PDZ FP-2 – untagged CAL PDZ binding inhibitors, primary screen, biochemical, fluorescence polarization, HTS; Golgi-associated PDZ and coiled-coil motif-containing protein (Homo sapiens), Q9HD26; purified CAL PDZ, TMR-peptide fluorescence polarization, 1 h; inhibition, % at 24.9 µM; actives 0.92% (n = 300,000); AID 602252, 2012;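 active = mean inhibition of at least 30% with at least half of replicates also reaching 30%; inconclusive = no clear call, values can overlap the other calls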;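 also: 0% = DMSO neutral control and 100% = excess unlabeled competitor peptide PRC23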
An asterisk follows results filed as active; i = inactive; ? = inconclusive; . = not tested or not shown; + = active, no number.

SMILES	ARNT-TACC3 inh	Rce1 inhib	AI-2 QS modul	CAL PDZ FP-1	CAL PDZ FP-2
O=C(CNC(=O)c1ccc2c(c1)OCCO2)N/N=C/c1ccc(Cl)cc1	-1	i	36	-2	70*
CCOc1ccc2[nH]c3c(NCC(C)C)ncnc3c2c1	-2	i	10	-1	81*
CC(C)Cc1cc(CNC(=O)C2CCC(=O)N(CCc3cccc(F)c3)C2)on1 (centres undefined)	0	i	11	-2	-2
Cc1c(NC(=O)CN2C(=O)c3ccc([N+](=O)[O-])cc3C2=O)c(=O)n(-c2ccccc2)n1C	1	i	-2	-1	55*
COC(=O)c1nc(N)sc1-c1ccc(Cl)c(Cl)c1	5	+	12	-3	-3
N#CCc1nn(-c2ccc(Cl)cc2)c(N)c1C#N	4	i	14	0	-1
C[C@@H]1CN([C@H](C)CO)C(=O)c2cc(C3=CCCCC3)cnc2O[C@H]1CN(C)Cc1ccccc1F	7	.	.	.	.
CC(C)=C(NC(=O)c1ccccc1)C(N)=O	0	i	14	-1	-6
O=C(Cn1cc(COc2ccc3ccc(=O)oc3c2)nn1)c1ccc(O)cc1	-3	.	.	-1	30*
CSCCC(NC(N)=O)C(=O)NCc1cccc(Cl)c1 (centres undefined)	-2	i	3	-2	6
O=C(Cc1ccccc1)c1c[nH]c(C(=O)C(Cl)(Cl)Cl)c1	-3	i	-18	1	168*
CCc1ccc(CN(C)C(C)C(=O)NCc2ccccc2)cc1 (centres undefined)	3	i	25	.	51*
CCOC(=O)/C(C#N)=C1/SC(CC)C(=O)N1c1ccc(C)cc1 (centres undefined)	-29	i	16	0	56*
Cc1ccc(S(=O)(=O)N2CCN(C(=O)c3cc4c(C)nn(-c5ccccc5)c4s3)CC2)cc1	-6	+	2	.	-5
N=C1CCCN1c1ccccc1O	-4	i	-7	-3	-3
CC1CCCCC1NS(=O)(=O)CCNC(=O)c1ccccc1 (centres undefined)	-37	i	10	0	35*
C[C@@H]1CN([C@@H](C)CO)C(=O)c2ccccc2-c2ccccc2CO[C@H]1CN(C)C(=O)[C@@H](Cc1ccccc1)N(C)C	-6	.	.	.	.
Cc1cc(C(=O)CN2C(=O)C3CC=CCC3C2=O)c(C)n1-c1ccccc1 (centres undefined)	4	i	6	0	-1
CCOC(=O)CN(C(=O)CSc1nnc(CNc2ccc(C)cc2C)n1CC)c1ccccc1	4	i	0	.	-1
O=C(OCC(=O)N1CCOCC1)c1ccc[nH]c1=O	-1	i	-35	125*	0
O=S1(=O)N=C(N/N=C/c2cccs2)c2ccccc21	66*	i	54	-1	.
O=C(Nc1nccs1)c1nc[nH]c1C(=O)NCc1ccccc1	29	.	.	-1	1
Nc1cccc2cc(S(=O)(=O)O)ccc12	34	.	.	-1	-7
O=C(Nc1ccc(Nc2ccccc2)cc1)c1ccc(Cl)cc1	-1	.	-23	0	.
O=C(O)C1CC=CCC1C(=O)Nc1ccccc1Cl (centres undefined)	-3	i	10	0	-3
CC(C)(C)c1cc(NC(=O)COC(=O)c2nccnc2N)n(-c2ccccc2)n1	-2	i	20	-2	-1
CN(C)S(=O)(=O)c1ccc(C(=O)N2CCN(S(=O)(=O)c3ccc4c(c3)OCCO4)CC2)cc1	0	.	.	-2	0
Cc1ccc(O)c(/C=N/NC(=O)CN2CCCC2)c1	66*	i	14	-1	-4
Cc1cc(C(=O)NCc2ccc3c(c2)OCO3)ccc1[N+](=O)[O-]	-17	i	11	.	69*
O=C(CCS(=O)(=O)c1ccccc1)Nc1ccc(S(=O)(=O)Nc2nccs2)cc1	-11	.	.	0	1
